Experimental data as given in ChEMBL document CHEMBL1154561, “Bioactive compounds from Combretum erythrophyllum” (J Nat Prod, 2000).
Values after ≈ are worked out from the molar mass of the structure shown.

Legend:
A549 = assay: Cytotoxicity against human A549 cells by XTT assay; assay type: functional, cell-based
Saccharomyces cerevisiae [1] = assay: Inhibition of pRAD52 recombination repair gene/topoisomerase 1 deficient Saccharomyces cerevisiae RS321N carrying pRAD52 in glucose medium by microtiter plate assay; assay type: functional, organism-based
Outline: (§1)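 Yeast in minimal medium with galactose or glucose at 2% final. Samples are dissolved in 10% DMSO at 10× final concentration and added 1:10 to the cell suspension in triplicate, with 10% DMSO wells as controls. Plates are incubated at 30 °C in high humidity for 48-72 h and read when control growth reaches OD 0.15-0.25. Inhibition = 1 − (ODtest − ODblank)/(ODplate median − ODblank); IC50 in µg/mL.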

Saccharomyces cerevisiae [2] = assay: Inhibition of Saccharomyces cerevisiae RS321NYCp50 in galactose medium by microtiter plate assay; assay type: functional, organism-based; outline: as §1
Saccharomyces cerevisiae [3] = assay: Inhibition of pRAD52 recombination repair gene/topoisomerase 1 deficient Saccharomyces cerevisiae RS321N carrying pRAD52 in galactose medium by microtiter plate assay; assay type: functional, organism-based; outline: as §1
HeLa = assay: Cytotoxicity against human HeLa cells by XTT assay; assay type: functional, cell-based
Saccharomyces cerevisiae [4] = assay: Inhibition of Saccharomyces cerevisiae RS188 expressing wild type erg6 by agar diffusion assay; assay type: functional, organism-based
Saccharomyces cerevisiae [5] = assay: Inhibition of Saccharomyces cerevisiae RS322 expressing Rad52.erg6 by agar diffusion assay; assay type: functional
Saccharomyces cerevisiae [6] = assay: Inhibition of Saccharomyces cerevisiae RS321 expressing Rad52.erg6.top1 by agar diffusion assay; assay type: functional

| Compound | IC50 (A549) [µg/mL] | IC50 (Saccharomyces cerevisiae [1]) [µg/mL] | IC50 (Saccharomyces cerevisiae [2]) [µg/mL] | IC50 (Saccharomyces cerevisiae [3]) [µg/mL] | IC50 (HeLa) [µg/mL] | IC12 (Saccharomyces cerevisiae [4]) [µg/mL] | IC12 (Saccharomyces cerevisiae [5]) [µg/mL] | IC12 (Saccharomyces cerevisiae [6]) [µg/mL] |
| --- | --- | --- | --- | --- | --- | --- | --- | --- |
| COc1ccc(/C=C\c2cc(OC)c(OC)c(OC)c2)c(O[C@H]2O[C@@H](CO)[C@H](O)[C@@H](O)[C@@H]2O)c1O | 7 (≈ 14.2 µM) | 3 | 13 (≈ 26.3 µM) | > 100 | 1.5 (≈ 3.03 µM) | – | – | – |
| COc1ccc(CCc2cc(OC)c(OC)c(OC)c2)c(O[C@H]2O[C@@H](CO)[C@H](O)[C@@H](O)[C@@H]2O)c1O | – | > 100 | 25 (≈ 50.4 µM) | > 100 | – | > 100 | > 100 | > 100 |
| COc1ccc(/C=C\c2cc(OC)c(OC)c(OC)c2)c(O)c1O [COMBRETASTATIN A-1] | – | 18 | 1.8 (≈ 5.42 µM) | 53 | – | 80.1 | 33.5 | 2.2 |
